In ChEMBL document CHEMBL3526133, “Identifying a selective substrate and inhibitor pair for the evaluation of CYP2J2 activity” (Drug Metab Dispos, 2012):
Values belong to the molecule of their own block, whether it stands above or below them.

Legend:
CYP2J2 [1] = target: T1, CYP2J2 (Homo sapiens, UniProt P51589); assay: in vitro; conditions: recombinant enzyme
T1 sequence (P51589 whole entry): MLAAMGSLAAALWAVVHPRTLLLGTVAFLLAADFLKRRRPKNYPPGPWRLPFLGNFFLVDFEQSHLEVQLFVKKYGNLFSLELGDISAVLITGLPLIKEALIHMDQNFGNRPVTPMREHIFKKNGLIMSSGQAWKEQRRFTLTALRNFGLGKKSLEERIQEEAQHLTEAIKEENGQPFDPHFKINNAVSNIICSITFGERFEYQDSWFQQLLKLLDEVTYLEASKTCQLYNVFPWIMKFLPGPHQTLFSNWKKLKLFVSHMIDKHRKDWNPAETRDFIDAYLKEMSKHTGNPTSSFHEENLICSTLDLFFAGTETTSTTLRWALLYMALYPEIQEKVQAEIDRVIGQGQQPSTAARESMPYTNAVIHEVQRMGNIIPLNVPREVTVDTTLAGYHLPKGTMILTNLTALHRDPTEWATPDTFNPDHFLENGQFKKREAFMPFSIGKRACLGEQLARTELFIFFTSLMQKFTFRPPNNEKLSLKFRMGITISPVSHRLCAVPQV

CYP2C8 [2] = target: T2, CYP2C8 (Homo sapiens, UniProt P10632); assay: in vitro; conditions: human liver microsomes, probe paclitaxel (metabolite formation)
T2 sequence (P10632 whole entry): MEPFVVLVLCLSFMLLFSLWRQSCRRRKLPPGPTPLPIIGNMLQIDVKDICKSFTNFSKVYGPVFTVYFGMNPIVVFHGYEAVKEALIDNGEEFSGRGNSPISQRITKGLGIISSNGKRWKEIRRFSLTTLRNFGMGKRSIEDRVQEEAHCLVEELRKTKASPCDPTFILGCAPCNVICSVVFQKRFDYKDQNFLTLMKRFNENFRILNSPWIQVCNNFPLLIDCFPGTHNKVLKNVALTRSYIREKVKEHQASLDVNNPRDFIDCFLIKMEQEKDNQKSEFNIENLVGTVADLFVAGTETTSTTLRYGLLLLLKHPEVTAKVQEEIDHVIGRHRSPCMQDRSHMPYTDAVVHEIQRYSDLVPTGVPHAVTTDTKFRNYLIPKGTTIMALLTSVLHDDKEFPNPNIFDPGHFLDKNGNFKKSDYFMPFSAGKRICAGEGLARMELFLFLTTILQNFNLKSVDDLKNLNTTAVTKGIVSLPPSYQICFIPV

CYP2J2 [3] = target: T1, CYP2J2; assay: in vitro
Cytochrome P450 2C8 = target: T3, Cytochrome P450 2C8 (Homo sapiens, UniProt P10632)
T3 sequence (P10632 whole entry): T2 sequence (P10632 whole entry)

CYP1A2 = target: T4, CYP1A2 (Homo sapiens, UniProt P05177); assay: Inhibition of CYP1A2-mediated phenacetin metabolite formation in human liver microsomes at 0.3 uM after 8 mins by LC-MS/MS analysis relative to control; format: ADME; conditions: probe phenacetin (metabolite formation)
T4 sequence (P05177 whole entry): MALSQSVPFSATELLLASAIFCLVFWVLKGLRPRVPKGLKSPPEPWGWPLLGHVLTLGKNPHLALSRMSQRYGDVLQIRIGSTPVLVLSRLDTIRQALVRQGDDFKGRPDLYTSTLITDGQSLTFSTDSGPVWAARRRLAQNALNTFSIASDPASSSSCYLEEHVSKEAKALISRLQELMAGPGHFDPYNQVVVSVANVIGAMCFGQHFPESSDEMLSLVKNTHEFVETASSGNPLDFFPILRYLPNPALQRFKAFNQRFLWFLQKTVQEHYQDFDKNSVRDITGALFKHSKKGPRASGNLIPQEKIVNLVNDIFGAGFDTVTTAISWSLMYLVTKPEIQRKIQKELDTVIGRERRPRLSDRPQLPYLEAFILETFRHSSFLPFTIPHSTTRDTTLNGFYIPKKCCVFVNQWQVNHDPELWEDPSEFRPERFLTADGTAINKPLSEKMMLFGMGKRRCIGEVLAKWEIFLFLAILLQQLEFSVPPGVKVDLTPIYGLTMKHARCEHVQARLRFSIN
In short: (§1)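 Pooled HLM with probe cocktail: phenacetin 10 µM, paclitaxel 5 µM, diclofenac 5 µM, S-mephenytoin 40 µM, dextromethorphan 5 µM, midazolam 2 µM. […] Preincubated 15 min, then started with NADPH-regenerating system (1 mM NADPH). Reaction run 8 min, quenched in acetonitrile with internal standard. Metabolites measured by LC-MS/MS; % inhibition given as mean ± S.D.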

Cytochrome P450 1A2 = target: T5, Cytochrome P450 1A2 (Homo sapiens, UniProt P05177)
T5 sequence (P05177 whole entry): T4 sequence (P05177 whole entry)

CYP3A4 = CYP3A4 (Homo sapiens, UniProt P08684); assay: Inhibition of CYP3A4-mediated midazolam metabolite formation in human liver microsomes at 0.3 uM after 8 mins by LC-MS/MS analysis relative to control; format: ADME; conditions: probe midazolam (metabolite formation)
Chain of CYP3A4 (P08684 whole entry): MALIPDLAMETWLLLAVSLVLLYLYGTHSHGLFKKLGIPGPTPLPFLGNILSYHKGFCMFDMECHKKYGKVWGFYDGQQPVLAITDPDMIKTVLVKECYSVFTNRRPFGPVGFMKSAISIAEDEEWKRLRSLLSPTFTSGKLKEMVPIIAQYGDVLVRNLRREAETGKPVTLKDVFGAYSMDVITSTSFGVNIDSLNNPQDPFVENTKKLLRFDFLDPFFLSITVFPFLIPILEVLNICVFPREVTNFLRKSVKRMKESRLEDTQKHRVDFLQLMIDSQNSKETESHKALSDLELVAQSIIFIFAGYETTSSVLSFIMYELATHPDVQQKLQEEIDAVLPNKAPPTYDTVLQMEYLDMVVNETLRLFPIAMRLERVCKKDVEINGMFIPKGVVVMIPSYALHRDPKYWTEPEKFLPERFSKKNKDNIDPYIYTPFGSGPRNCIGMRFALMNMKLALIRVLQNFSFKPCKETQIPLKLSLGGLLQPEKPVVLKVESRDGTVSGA
In short: as §1

CYP2C8 [4] = target: T2, CYP2C8; assay: Inhibition of CYP2C8-mediated paclitaxel metabolite formation in human liver microsomes at 0.3 uM after 8 mins by LC-MS/MS analysis relative to control; format: ADME; conditions: probe paclitaxel (metabolite formation)
In short: as §1

CYP2C19 = CYP2C19 (Homo sapiens, UniProt P33261); assay: Inhibition of CYP2C19-mediated S-mephenytoin metabolite formation in human liver microsomes at 0.3 uM after 8 mins by LC-MS/MS analysis relative to control; format: ADME; conditions: probe S-mephenytoin (metabolite formation)
Chain of CYP2C19 (P33261 whole entry): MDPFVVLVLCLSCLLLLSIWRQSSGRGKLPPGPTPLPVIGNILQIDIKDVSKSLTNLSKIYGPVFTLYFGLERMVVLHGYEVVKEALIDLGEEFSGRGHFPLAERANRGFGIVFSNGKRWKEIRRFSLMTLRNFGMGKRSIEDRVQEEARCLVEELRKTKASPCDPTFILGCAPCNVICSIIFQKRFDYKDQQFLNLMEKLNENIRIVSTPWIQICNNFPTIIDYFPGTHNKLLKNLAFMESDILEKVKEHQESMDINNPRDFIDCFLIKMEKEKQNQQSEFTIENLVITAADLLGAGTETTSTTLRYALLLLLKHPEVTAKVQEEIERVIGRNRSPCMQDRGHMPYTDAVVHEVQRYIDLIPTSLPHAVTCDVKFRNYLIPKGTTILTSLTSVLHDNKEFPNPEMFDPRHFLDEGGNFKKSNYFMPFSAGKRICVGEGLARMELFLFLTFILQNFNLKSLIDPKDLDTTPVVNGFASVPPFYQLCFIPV
In short: as §1

Cytochrome P450 2D6 = Cytochrome P450 2D6 (Homo sapiens, UniProt P10635)
Chain of Cytochrome P450 2D6 (P10635 whole entry): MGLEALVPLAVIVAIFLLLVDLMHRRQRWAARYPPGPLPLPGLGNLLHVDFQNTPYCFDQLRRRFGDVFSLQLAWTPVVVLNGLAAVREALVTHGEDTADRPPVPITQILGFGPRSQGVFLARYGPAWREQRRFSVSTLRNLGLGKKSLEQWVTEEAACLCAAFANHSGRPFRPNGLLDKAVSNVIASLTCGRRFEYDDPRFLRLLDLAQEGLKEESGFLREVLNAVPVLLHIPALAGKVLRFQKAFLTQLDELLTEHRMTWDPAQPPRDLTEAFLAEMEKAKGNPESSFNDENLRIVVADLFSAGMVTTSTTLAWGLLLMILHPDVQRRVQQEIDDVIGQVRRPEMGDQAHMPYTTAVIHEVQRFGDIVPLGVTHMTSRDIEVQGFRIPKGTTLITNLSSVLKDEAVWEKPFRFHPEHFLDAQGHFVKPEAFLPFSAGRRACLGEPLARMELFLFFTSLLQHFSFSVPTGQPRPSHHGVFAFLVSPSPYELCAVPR

Cytochrome P450 2C19 = Cytochrome P450 2C19 (Homo sapiens, UniProt P33261)
Chain of Cytochrome P450 2C19 (P33261 whole entry): as the sequence (P33261 whole entry) above

Cytochrome P450 2J2 [5] = target: T6, Cytochrome P450 2J2 (Homo sapiens, UniProt P51589); assay: Drug metabolism in human liver microsomes assessed as CYP2J2-mediated astemizole O-demethylation measured per pmol protein at 0.3 uM after 5 mins by LC-MS/MS analysis; format: ADME
T6 sequence (P51589 whole entry): T1 sequence (P51589 whole entry)

CYP2C9 = CYP2C9 (Homo sapiens, UniProt P11712); assay: Inhibition of CYP2C9-mediated diclofenac metabolite formation in human liver microsomes at 0.3 uM after 8 mins by LC-MS/MS analysis relative to control; format: ADME; conditions: probe diclofenac (metabolite formation)
Chain of CYP2C9 (P11712 whole entry): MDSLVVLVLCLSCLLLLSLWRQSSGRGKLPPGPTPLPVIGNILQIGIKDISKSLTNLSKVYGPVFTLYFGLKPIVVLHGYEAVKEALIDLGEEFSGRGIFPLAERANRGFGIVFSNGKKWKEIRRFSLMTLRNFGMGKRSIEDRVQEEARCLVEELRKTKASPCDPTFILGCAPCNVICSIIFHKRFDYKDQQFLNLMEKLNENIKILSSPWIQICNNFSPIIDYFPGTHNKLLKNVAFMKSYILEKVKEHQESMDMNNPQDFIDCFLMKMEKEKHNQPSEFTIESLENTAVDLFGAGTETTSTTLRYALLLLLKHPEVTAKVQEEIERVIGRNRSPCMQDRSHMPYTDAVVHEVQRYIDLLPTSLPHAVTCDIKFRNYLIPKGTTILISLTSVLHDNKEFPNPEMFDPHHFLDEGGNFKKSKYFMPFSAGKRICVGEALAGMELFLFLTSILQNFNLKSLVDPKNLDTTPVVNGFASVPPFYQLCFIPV
In short: as §1

Cytochrome P450 2C9 = Cytochrome P450 2C9 (Homo sapiens, UniProt P11712)
Chain of Cytochrome P450 2C9 (P11712 whole entry): as above

CYP2D6 = CYP2D6 (Homo sapiens, UniProt P10635); assay: Inhibition of CYP2D6-mediated dextromethorphan metabolite formation in human liver microsomes at 0.3 uM after 8 mins by LC-MS/MS analysis relative to control; format: ADME; conditions: probe dextromethorphan (metabolite formation)
Chain of CYP2D6 (P10635 whole entry): as the sequence (P10635 whole entry) above
In short: as §1

[6] = Retention time in potassium phosphate buffer treated with amiodarone hydrochloride at 30 uM by HPLC analysis; format: physicochemical
Cytochrome P450 2J2 [7] = target: T6, Cytochrome P450 2J2; assay: Drug metabolism in human liver microsomes assessed as CYP2J2-mediated compound formation treated with amiodarone at 1 uM after 5 to 45 mins by LC-MS/MS analysis; format: ADME
Cytochrome P450 3A4 = Cytochrome P450 3A4 (Homo sapiens, UniProt P08684); assay: Drug metabolism assessed as recombinant CYP3A4 (unknown origin)-mediated compound formation treated with amiodarone at 1 uM after 5 to 45 mins by LC-MS/MS analysis; format: ADME; conditions: recombinant enzyme
Chain of Cytochrome P450 3A4 (P08684 whole entry): as the sequence (P08684 whole entry) above
In short: (§2)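 Preincubated, then started with NADPH-regenerating system (1 mM NADPH final). Aliquots taken at 0, 5, 10, 20, 30, 45 min and quenched in acetonitrile with internal standard. No-NADPH controls included. Products measured by LC-MS/MS.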

Cytochrome P450 2J2 [8] = target: T6, Cytochrome P450 2J2; assay: Drug metabolism assessed as recombinant CYP2J2 (unknown origin)-mediated compound formation treated with amiodarone at 1 uM after 5 to 45 mins by LC-MS/MS analysis; format: ADME; conditions: recombinant enzyme
In short: as §2

activity at 5 min, 30 µM (CYP2J2 [1]): 18.7%
inhibition at 8 min, 5 µM (CYP2C8 [2]): 32.7%
activity at 5 min, 30 µM (CYP2J2 [3]; recombinant enzyme): 39%
SMILES: CCCCc1oc2ccccc2c1C(=O)c1cc(I)c(OCCN(CC)CC)c(I)c1 [AMIODARONE]

SMILES: COc1ccc(CCN2CCC(Nc3nc4ccccc4n3Cc3ccc(F)cc3)CC2)cc1 [ASTEMIZOLE]
IC50 (Cytochrome P450 2C8): > 30 µM
inhibition at 8 min, 0.3 µM (CYP1A2): -0.6%
IC50 (Cytochrome P450 1A2): > 30 µM
inhibition at 8 min, 0.3 µM (CYP3A4): 20.3%
inhibition at 8 min, 0.3 µM (CYP2C8 [4]): 1.1%
inhibition at 8 min, 0.3 µM (CYP2C19): 6%
IC50 (Cytochrome P450 2D6): > 30 µM
IC50 (Cytochrome P450 2C19): 13.7 µM
Drug metabolism (Cytochrome P450 2J2 [5]): 32 pmol/min
inhibition at 8 min, 0.3 µM (CYP2C9): -2.7%
IC50 (Cytochrome P450 2C9): > 30 µM
activity at 5 min, 30 µM (CYP2J2 [3]; recombinant CYP2J2, probe terfenadine (hydroxylation)): 8.3%
inhibition at 8 min, 0.3 µM (CYP2D6): 8.5%

Retention_time [6]: 13.2 min
Drug metabolism (Cytochrome P450 2J2 [7]): metabolite_detected
Drug metabolism (Cytochrome P450 3A4): metabolite_detected
Drug metabolism (Cytochrome P450 2J2 [8]): metabolite_detected
SMILES: CCN(CC)CCOc1c(I)cc(C(=O)c2c(CCC(C)O)oc3ccccc23)cc1I (stereo not given)
